Results reported in ChEMBL document CHEMBL1629614, “Inhibition of methionyl-tRNA synthetase by REP8839 and effects of resistance mutations on enzyme activity” (Antimicrob Agents Chemother, 2009).
Residue numbers refer to the chain shown, from its start. Names may count otherwise.

B1: Methionine--tRNA ligase (Staphylococcus aureus subsp. aureus MW2), Q8NY00 I57N,G54S (protein)
chain: MAKETFYITTPIYYPSGNLHIGHAYSTVAGDVIARYKRMQGYDVRYLTGTDEHSQKNQEKAQKAGKTEIEYLDEMIAGIKQLWAKLEISNDDFIRTTEERHKHVVEQVFERLLKQGDIYLGEYEGWYSVPDETYYTESQLVDPQYENGKIIGGKSPDSGHEVELVKEESYFFNISKYTDRLLEFYDQNPDFIQPPSRKNEMINNFIKPGLADLAVSRTSFNWGVHVPSNPKHVVYVWIDALVNYISALGYLSDDESLFNKYWPADIHLMAKEIVRFHSIIWPILLMALDLPLPKKVFAHGWILMKDGKMSKSKGNVVDPNILIDRYGLDATRYYLMRELPFGSDGVFTPEAFVERTNFDLANDLGNLVNRTISMVNKYFDGELPAYQGPLHELDEEMEAMALETVKSYTESMESLQFSVALSTVWKFISRTNKYIDETTPWVLAKDDSQKDMLGNVMAHLVENIRYAAVLLRPFLTHAPKEIFEQLNINNPQFMEFSSLEQYGVLTESIMVTGQPKPIFPRLDSEAEIAYIKESMQPPATEEEKEEIPSKPQIDIKDFDKVEIKAATIINAEHVKKSDKLLKIQVDLDSEQRQIVSGIAKFYTPDDIIGKKVAVVTNLKPAKLMGQKSEGMILSAEKDGVLTLVSLPSAIPNGAVIK
B2: Methionine--tRNA ligase (Staphylococcus aureus subsp. aureus MW2), Q8NY00 G54A,A64P (protein)
chain: B1 chain with S54A, N57I, A64P

How the values were obtained:
[1] = compound: C=C(F)c1sc(CNCCCNc2cc(=O)c3ccccc3[nH]2)c(C)c1Br; experiment: Ratio of Kcat to Km for Staphylococcus aureus MetRS I57N G54S mutant in presence of tRNA
Procedure, shortened: (§1)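 Purified recombinant S. aureus MetRS was assayed by tRNA aminoacylation at 30°C for 1 to 7.5 min to obtain initial rates. Buffer was Tris pH 8.0 with Mg acetate, 2.5 mM ATP, KCl, DTT, BSA, [3H]methionine and crude E. coli tRNA. Reactions were EDTA-stopped, and charged tRNA was read by scintillation proximity with polylysine beads at pH 2.0.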

[2] = compound: C=C(F)c1sc(CNCCCNc2cc(=O)c3ccccc3[nH]2)c(C)c1Br; experiment: Activity of Staphylococcus aureus MetRS I57N, G54S mutant by ATP:PPi exchange assay in presence of ATP
Procedure, shortened: (§2)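 Purified S. aureus MetRS (wild type or mutant; E. coli-expressed, ammonium sulfate cut, anion exchange) at 30 nM. ATP:PPi exchange at 30°C in 100 mM Tris-HCl pH 8.0, 5–10 mM Mg acetate, 80 mM KCl, 2.5 mM DTT, [32P]PPi plus cold PPi equal to ATP. Quenched with EDTA over 1–10 min, PEI-cellulose TLC, phosphorimager. Initial velocities versus varied ATP or methionine fit to Michaelis-Menten.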

[3] = compound: C=C(F)c1sc(CNCCCNc2cc(=O)c3ccccc3[nH]2)c(C)c1Br; experiment: Ratio of Kcat to Km for Staphylococcus aureus MetRS I57N G54S mutant in presence of ATP
Procedure, shortened: (§3)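 Purified recombinant S. aureus MetRS (30 nM) was assayed by ATP:PPi exchange at 30°C in Tris pH 8.0 with Mg acetate, KCl and DTT. [32P]PPi was matched to ATP, and ATP or methionine was varied. Time points from 1 to 10 min were quenched with EDTA, separated by PEI-cellulose TLC and read by phosphorimager. Initial rates were fitted to Michaelis-Menten.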

[4] = compound: C=C(F)c1sc(CNCCCNc2cc(=O)c3ccccc3[nH]2)c(C)c1Br; experiment: Ratio of Kcat to Km for Staphylococcus aureus MetRS I57N G54S mutant in presence of methionine; procedure, shortened: as §3
[5] = compound: C=C(F)c1sc(CNCCCNc2cc(=O)c3ccccc3[nH]2)c(C)c1Br; experiment: Activity of streptococcus aureus MetRS I57N, G54S mutant by scintillation proximity assay in presence of tRNA; settings: Staphylococcus aureus
[6] = compound: C=C(F)c1sc(CNCCCNc2cc(=O)c3ccccc3[nH]2)c(C)c1Br; experiment: Activity of Staphylococcus aureus MetRS I57N, G54S mutant by ATP:PPi exchange assay in presence of methionine; procedure, shortened: as §2
[7] = compound: C=C(F)c1sc(CNCCCNc2cc(=O)c3ccccc3[nH]2)c(C)c1Br; experiment: Ratio of Kcat to Km for Staphylococcus aureus MetRS G54A A64P mutant in presence of ATP; procedure, shortened: as §3
[8] = compound: C=C(F)c1sc(CNCCCNc2cc(=O)c3ccccc3[nH]2)c(C)c1Br; experiment: Activity of streptococcus aureus MetRS G54A, A64P mutant by scintillation proximity assay in presence of tRNA; settings: Staphylococcus aureus
[9] = compound: C=C(F)c1sc(CNCCCNc2cc(=O)c3ccccc3[nH]2)c(C)c1Br; experiment: Activity of Staphylococcus aureus MetRS G54A, A64P mutant by ATP:PPi exchange assay in presence of methionine; procedure, shortened: as §2
[10] = compound: C=C(F)c1sc(CNCCCNc2cc(=O)c3ccccc3[nH]2)c(C)c1Br; experiment: Activity of Staphylococcus aureus MetRS G54A, A64P mutant by ATP:PPi exchange assay in presence of ATP; procedure, shortened: as §2
[11] = compound: C=C(F)c1sc(CNCCCNc2cc(=O)c3ccccc3[nH]2)c(C)c1Br; experiment: Ratio of Kcat to Km for Staphylococcus aureus MetRS G54A A64P mutant in presence of tRNA; procedure, shortened: as §1
[12] = compound: C=C(F)c1sc(CNCCCNc2cc(=O)c3ccccc3[nH]2)c(C)c1Br; experiment: Ratio of Kcat to Km for Staphylococcus aureus MetRS G54A A64P mutant in presence of methionine; procedure, shortened: as §3

Protein	kcat/Km [1]	Km [2]	kcat/Km [3]	kcat/Km [4]	Km [5]	kcat [5]	Km [6]	kcat [6]	kcat/Km [7]	Km [8]	kcat [8]	Km [9]	kcat [9]	Km [10]	kcat/Km [11]	kcat/Km [12]
B1	5000 M⁻¹ s⁻¹	765 µM	8000 M⁻¹ s⁻¹	20000 M⁻¹ s⁻¹	0.41 µM	0.002 s⁻¹	360 µM	6 s⁻¹								
B2									1000 M⁻¹ s⁻¹	0.57 µM	0.001 s⁻¹	1070 µM	1 s⁻¹	760 µM	2000 M⁻¹ s⁻¹	1000 M⁻¹ s⁻¹
